Reference: ChEMBL document CHEMBL3425433, “Discovery of bicyclic pyrazoles as class III histone deacetylase SIRT1 and SIRT2 inhibitors” (Bioorg Med Chem Lett, 2015)

Target: T1, NAD-dependent protein deacetylase sirtuin-1 (Homo sapiens) (UniProt Q96EB6)
T1 sequence (whole entry): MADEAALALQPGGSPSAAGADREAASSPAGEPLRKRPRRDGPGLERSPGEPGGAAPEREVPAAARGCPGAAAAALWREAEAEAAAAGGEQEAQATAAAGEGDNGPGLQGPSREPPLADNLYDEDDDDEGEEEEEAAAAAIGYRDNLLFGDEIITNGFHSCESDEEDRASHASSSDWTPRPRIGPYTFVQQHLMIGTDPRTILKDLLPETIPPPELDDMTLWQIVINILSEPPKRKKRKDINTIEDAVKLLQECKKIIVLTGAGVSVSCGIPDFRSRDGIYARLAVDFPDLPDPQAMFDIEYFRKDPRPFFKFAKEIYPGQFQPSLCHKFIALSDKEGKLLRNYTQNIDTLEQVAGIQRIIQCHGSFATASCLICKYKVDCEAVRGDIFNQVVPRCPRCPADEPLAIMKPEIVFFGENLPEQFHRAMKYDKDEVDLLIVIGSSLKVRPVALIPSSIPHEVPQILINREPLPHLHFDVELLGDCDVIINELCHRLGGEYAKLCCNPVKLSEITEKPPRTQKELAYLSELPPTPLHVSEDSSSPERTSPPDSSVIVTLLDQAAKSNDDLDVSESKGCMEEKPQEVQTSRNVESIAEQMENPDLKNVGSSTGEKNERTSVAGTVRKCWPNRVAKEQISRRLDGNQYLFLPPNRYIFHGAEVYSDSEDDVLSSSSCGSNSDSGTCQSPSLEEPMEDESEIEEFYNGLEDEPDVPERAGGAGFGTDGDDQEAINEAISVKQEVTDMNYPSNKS
Assay: Inhibition of SIRT1-mediated endogenous p53 deacetylase activity in human Namalwa cells assessed as concentration required to […] to twice the basal level after 3 hrs by ELISA
Format: cell-based
In short: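 Namalwa cells, 50,000/well, were exposed 3 h at 37 °C, 5% CO2, to 0.005–50 µM final (0.95% DMSO). Lysates were ELISA-captured on anti-p53 (DO-1), probed overnight with anti-acetyl-Lys382-p53, then HRP conjugate and Amplex Red (15 min; ex 550/em 610 nm). IC2xB is the concentration doubling basal (lowest) fluorescence. Means of three experiments.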

- INH: 0.6 µM
Compound: NC(=O)C1CCCc2c1[nH]c1ccc(Cl)cc21 (racemic)
